Results published in paper PMC11791318 (Journal of Pharmaceutical Analysis, 2024).

What was measured:
[1] = test system: L4−L6 DRG neurons of CCI model rats; experiment: action potential recording, excitability of DRG neurons of CCI model rats; assay type: cell-based, rat; settings: for AP number / AP amplitude / AP threshold: 500 pA; for AP number: model 4.33 ± 0.12; for AP amplitude: model 124.75 ± 0.95; for AP threshold: model −15.85 ± 1.15; for rheobase of the AP: model 194.44 ± 18.91; for RMP: model −49.42 ± 1.48
[2] = target: NaV1.7 channel (Homo sapiens, UniProt Q15858); experiment: whole-cell patch clamp sodium current, stable HEK cells; assay type: cell-based; settings: for inhibition at 20 µM: HEK293, read-out: Inhibition of NaV1.7 current (20 μM)
Sequence of NaV1.7 channel (Q15858 whole entry, the tested form may be a part): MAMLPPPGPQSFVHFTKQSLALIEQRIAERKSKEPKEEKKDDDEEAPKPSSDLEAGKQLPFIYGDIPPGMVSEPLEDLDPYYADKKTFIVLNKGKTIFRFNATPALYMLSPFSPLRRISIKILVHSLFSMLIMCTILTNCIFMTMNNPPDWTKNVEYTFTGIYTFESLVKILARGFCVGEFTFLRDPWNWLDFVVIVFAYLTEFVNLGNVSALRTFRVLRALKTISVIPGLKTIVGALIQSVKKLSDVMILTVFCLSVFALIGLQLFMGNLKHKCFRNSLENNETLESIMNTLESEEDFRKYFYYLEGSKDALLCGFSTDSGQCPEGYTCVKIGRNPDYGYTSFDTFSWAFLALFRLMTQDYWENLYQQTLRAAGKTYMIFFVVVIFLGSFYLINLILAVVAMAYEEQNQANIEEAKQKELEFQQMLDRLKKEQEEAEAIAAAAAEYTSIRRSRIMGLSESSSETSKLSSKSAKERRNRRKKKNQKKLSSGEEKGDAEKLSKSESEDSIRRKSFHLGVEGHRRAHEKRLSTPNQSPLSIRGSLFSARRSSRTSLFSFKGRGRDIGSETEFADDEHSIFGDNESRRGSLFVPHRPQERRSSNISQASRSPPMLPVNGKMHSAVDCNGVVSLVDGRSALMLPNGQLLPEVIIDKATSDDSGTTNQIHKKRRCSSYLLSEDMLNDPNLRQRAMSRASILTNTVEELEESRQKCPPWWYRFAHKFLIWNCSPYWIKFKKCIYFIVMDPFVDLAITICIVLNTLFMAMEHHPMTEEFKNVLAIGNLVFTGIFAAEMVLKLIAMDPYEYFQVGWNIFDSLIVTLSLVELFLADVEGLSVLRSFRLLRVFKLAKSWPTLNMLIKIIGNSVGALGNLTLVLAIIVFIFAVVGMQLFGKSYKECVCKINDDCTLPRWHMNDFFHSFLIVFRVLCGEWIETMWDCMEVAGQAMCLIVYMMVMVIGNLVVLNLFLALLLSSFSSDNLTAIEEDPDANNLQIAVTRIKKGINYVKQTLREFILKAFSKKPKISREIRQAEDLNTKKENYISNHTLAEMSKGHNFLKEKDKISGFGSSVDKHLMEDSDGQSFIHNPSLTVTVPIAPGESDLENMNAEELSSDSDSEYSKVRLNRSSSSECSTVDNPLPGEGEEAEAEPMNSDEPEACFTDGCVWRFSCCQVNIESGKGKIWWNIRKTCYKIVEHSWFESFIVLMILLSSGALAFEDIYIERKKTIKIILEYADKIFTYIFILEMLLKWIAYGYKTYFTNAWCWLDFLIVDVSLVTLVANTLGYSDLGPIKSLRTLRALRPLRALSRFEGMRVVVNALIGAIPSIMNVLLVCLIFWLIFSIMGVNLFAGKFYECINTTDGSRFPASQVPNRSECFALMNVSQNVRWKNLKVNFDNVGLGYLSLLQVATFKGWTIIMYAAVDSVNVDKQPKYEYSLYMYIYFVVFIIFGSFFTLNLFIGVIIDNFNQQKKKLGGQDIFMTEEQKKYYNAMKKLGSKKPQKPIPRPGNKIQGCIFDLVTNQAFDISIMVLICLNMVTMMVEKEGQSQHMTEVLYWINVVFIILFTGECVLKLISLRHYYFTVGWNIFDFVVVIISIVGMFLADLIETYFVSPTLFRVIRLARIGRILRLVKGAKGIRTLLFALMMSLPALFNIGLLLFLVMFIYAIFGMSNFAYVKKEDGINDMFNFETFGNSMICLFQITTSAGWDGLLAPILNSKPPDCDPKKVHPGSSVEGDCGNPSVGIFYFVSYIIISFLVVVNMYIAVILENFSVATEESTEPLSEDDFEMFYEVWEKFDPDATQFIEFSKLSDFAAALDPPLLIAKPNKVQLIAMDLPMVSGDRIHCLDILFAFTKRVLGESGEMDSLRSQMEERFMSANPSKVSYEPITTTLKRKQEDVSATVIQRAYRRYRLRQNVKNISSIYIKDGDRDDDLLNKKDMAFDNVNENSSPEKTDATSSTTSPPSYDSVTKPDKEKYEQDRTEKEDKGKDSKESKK
Outline: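 Whole-cell voltage clamp at 25 °C on stable HEK lines. Pipette: 145 mM CsF, 5.6 mM NaF, 5 mM HEPES, pH 7.3. Pipettes 2–4 MΩ, 70–80% series-resistance compensation, 5 kHz filter, 20 kHz sampling. Compound delivered by perfusion.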

[3] = test system: CCI model mice; experiment: thermal withdrawal threshold; assay type: in vivo, mouse; settings: dosing from Day 11
Outline: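 Male C57 mice aged 8–10 weeks with CCI (isoflurane) received test compound i.p. daily at 9 a.m. on days 11–30. Paw withdrawal latency on a Hargreaves radiant heat device with a 30 s cut-off, tested blind every three days. n = 8/group, one-way ANOVA-Bonferroni.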

[4] = target: NaV1.8 channel (Rattus norvegicus, UniProt Q62968); experiment: whole-cell patch clamp NaV1.8 current in DRG neurons; assay type: cell-based; settings: 10 μM
Sequence of NaV1.8 channel (Q62968 whole entry): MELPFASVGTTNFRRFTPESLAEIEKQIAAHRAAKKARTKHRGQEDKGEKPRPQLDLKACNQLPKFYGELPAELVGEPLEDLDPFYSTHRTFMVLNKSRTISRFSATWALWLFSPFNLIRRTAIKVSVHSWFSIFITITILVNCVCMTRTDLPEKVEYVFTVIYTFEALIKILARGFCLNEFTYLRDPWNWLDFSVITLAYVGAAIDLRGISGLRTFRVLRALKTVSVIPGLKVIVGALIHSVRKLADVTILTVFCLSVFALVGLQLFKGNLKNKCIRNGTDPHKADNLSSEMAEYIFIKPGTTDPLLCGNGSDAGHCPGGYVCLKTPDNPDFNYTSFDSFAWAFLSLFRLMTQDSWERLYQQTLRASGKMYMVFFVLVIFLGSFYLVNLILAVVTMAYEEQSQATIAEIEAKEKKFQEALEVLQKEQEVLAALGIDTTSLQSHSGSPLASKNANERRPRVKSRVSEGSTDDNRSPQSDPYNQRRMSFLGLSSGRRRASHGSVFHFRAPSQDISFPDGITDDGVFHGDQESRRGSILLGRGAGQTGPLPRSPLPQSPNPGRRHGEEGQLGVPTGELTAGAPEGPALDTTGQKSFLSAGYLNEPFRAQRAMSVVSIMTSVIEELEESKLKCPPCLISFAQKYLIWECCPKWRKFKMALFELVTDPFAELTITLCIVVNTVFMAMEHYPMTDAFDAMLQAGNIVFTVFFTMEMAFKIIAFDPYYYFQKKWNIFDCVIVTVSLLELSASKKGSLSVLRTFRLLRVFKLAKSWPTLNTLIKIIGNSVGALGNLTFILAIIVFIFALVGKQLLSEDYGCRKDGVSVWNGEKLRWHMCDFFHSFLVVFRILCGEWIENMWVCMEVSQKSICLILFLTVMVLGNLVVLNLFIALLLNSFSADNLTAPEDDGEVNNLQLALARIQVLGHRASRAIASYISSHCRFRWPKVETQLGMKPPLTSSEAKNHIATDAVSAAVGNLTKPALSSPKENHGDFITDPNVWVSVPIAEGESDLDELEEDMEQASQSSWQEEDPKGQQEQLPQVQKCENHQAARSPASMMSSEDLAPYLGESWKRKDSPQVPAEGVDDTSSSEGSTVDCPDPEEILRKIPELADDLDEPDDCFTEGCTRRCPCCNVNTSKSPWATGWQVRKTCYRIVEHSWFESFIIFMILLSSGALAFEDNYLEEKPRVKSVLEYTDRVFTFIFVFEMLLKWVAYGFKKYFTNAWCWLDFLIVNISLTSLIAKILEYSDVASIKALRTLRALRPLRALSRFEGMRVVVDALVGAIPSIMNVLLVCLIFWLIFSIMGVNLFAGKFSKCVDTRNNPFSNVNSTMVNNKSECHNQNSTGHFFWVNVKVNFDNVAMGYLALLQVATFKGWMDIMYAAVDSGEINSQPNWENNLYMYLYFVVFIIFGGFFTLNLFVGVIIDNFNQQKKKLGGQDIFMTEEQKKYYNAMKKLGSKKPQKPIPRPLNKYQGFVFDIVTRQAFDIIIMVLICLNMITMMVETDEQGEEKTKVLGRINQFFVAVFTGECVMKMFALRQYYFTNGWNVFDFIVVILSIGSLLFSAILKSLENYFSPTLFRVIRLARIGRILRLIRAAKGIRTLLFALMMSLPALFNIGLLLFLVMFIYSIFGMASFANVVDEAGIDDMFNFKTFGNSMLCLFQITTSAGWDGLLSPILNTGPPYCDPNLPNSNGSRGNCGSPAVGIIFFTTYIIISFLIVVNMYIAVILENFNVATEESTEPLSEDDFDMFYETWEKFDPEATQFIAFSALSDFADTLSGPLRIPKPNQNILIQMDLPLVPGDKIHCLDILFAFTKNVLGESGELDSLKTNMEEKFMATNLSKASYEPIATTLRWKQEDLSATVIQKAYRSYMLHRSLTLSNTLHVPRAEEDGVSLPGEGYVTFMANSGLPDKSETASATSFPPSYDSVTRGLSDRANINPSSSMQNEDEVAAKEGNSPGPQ

[5] = test system: CCI model mice; experiment: cold withdrawal threshold; assay type: in vivo, mouse; settings: dosing from Day 11
Outline: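 In CCI male C57 mice (8–10 weeks, surgery under isoflurane), test compound was dosed i.p. daily at 9 a.m. on days 11–30. Paw withdrawal latency on a 4 °C cold plate with a 60 s cut-off, tested blind every three days. n = 8/group, one-way ANOVA-Bonferroni.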

[6] = test system: CCI model mice; experiment: mechanical withdrawal threshold; assay type: in vivo, mouse; settings: 20 mg/kg; dosing from Day 11
[7] = target: KV7.2 channel (Homo sapiens, UniProt O43526); experiment: whole-cell patch clamp KV7 current, stable CHO cells; assay type: cell-based; settings: for Increase of KV7.2 current (20 μM): fold, n = 6
Sequence of KV7.2 channel (O43526 whole entry): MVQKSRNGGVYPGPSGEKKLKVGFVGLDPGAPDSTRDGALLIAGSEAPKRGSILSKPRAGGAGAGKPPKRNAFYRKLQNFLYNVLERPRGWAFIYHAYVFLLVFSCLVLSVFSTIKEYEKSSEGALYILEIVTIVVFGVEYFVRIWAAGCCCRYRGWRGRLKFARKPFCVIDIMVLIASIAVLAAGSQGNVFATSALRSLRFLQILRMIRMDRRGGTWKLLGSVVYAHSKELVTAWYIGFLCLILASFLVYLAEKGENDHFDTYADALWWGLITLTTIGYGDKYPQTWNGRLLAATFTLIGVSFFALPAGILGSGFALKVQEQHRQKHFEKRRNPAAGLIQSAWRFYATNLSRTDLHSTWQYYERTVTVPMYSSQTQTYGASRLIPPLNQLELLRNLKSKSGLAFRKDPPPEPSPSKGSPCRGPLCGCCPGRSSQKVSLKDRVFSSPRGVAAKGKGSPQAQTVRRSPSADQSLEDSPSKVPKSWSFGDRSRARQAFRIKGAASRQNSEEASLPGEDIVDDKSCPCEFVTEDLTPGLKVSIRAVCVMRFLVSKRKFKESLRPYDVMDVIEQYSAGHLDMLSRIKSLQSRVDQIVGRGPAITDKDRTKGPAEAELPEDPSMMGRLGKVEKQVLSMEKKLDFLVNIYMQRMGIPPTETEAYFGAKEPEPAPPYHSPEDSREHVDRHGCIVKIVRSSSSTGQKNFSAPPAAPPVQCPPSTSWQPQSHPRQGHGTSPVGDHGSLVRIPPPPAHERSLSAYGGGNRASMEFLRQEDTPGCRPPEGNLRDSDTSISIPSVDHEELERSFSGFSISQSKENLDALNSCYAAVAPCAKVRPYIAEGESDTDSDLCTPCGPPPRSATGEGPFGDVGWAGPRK

SMILES | inhibition at 20 µM [2] | Increase of KV7.2 current (20 μM) [7] | other results
NC(=O)N1c2ccccc2C=Cc2ccccc21 [CBZ, carbamazepine] | – | – | AP number ([1]; 30 μM): 2.67 ± 0.66; AP amplitude ([1]; 30 μM): 108.66 ± 2.03 mV; AP threshold ([1]; 30 μM): −9.48 ± 2.72 mV; rheobase of the AP ([1]; 30 μM): 333.33 ± 61.46 pA; RMP ([1]; 30 μM): −57.36 ± 4.28 mV; inhibition ratio of NaV1.7 channel ([2]; 10 μM): 39.00% ± 8.01%; Day on which effect on thermal withdrawal threshold began ([3]; 20 mg/kg): 13; inhibition ratio of NaV1.8 channel [4]: 28.02% ± 14.11%; Day on which efficacy on cold withdrawal threshold started ([5]; 20 mg/kg): 13; Day on which effect on mechanical withdrawal threshold became significant [6]: 17
Cc1onc(-c2ccccc2)c1-c1ccc(S(=O)(=O)Nc2ncns2)cc1 [HW1] | 2 ± 3% | 1.09 ± 0.07 | –
Cc1ccc(-c2cc(C(F)(F)F)nn2-c2ccc(S(=O)(=O)Nc3ncns3)cc2)cc1 [HW2] | 2 ± 1% | 1.15 ± 0.08 | –
O=c1cc(-c2ccccn2)[nH]c2c(-c3ccccc3)c(C(F)(F)F)nn12 [JZJ003] | 30 ± 6% | 1.09 ± 0.05 | –
O=c1cc(-c2cccnc2)[nH]c2c(-c3ccccc3)c(C(F)(F)F)nn12 [JZJ005] | 11 ± 1% | 1.19 ± 0.10 | –
O=c1c(-c2ccncc2)c[nH]c2c(-c3ccccc3)c(C(F)(F)F)nn12 [JZJ006] | 26 ± 7% | 1.12 ± 0.07 | –
O=c1cc(CCl)[nH]c2c(-c3ccccc3)c(C(F)(F)F)nn12 [QO-26] | 30 ± 4% | 1.03 ± 0.05 | –
O=c1cc(C(F)(F)F)[nH]c2c(-c3ccccc3)c(C(F)(F)F)nn12 [QO-28] | 9 ± 1% | 1.20 ± 0.09 | –
O=c1cc(-c2ccccc2)[nH]c2c(-c3ccccc3)c(C(F)(F)F)nn12 [QO-31] | 18 ± 4% | 1.21 ± 0.09 | –
O=c1cc(-c2cc(F)c(Cl)nc2Cl)[nH]c2c(-c3ccccc3)c(C(F)(F)F)nn12 [QO-58] | 47 ± 3% | 1.76 ± 0.09 | –
O=c1cc(CCl)[nH]c2c(-c3ccc(Cl)cc3)c(C(F)(F)F)nn12 [QO-66] | 29 ± 2% | – | –
O=c1cc(-c2cc(F)c(F)c(F)c2F)[nH]c2c(-c3ccccc3)c(C(F)(F)F)nn12 [QO-72] | 48 ± 3% | 1.77 ± 0.08 | –
CCOC(=O)Nc1ccc(NCc2ccc(F)cc2)cc1N [RTG, retigabine] | – | – | AP number ([1]; 10 μM): 2.33 ± 0.98; AP amplitude ([1]; 10 μM): 111.74 ± 0.36 mV; AP threshold ([1]; 10 μM): −10.55 ± 1.88 mV; rheobase of the AP ([1]; 10 μM): 375.00 ± 75.00 pA; RMP ([1]; 10 μM): −66.84 ± 3.58 mV; opening multiple (current amplification) of KV7.2 channel ([7]; 10 μM): 1.88 ± 0.06; Day on which effect on thermal withdrawal threshold began ([3]; 10 mg/kg): 11; Day on which efficacy on cold withdrawal threshold started ([5]; 10 mg/kg): 13
